According to PubChem BioAssay AID1267 (The Scripps Research Institute Molecular Screening Center, 2008):
The campaign covered roughly 1,200 compounds. About 770 (64%) were called active.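 How the source made its calls: active means percent activation of the STAT3 luciferase reporter above a set limit taken from the earlier primary screen (cut at about 130% in these data); inactive means the rest.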 So high a share suggests a set chosen from earlier hits. The list is a sample of the results.

test: STAT3 reporter potentiators, retest of hits, confirmation, U3A cells, luciferase, luminescence (AID 1267); details: IL-6 potentiation, at 5.7 µM, stronger effect = higher value;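 further: 0% = background signal of medium plus substrate and 100% = median of IL-6 with DMSO wells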
Outline: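 System – U3A STAT3::luc reporter cells · Also added – IL-6 stimulus at 33 ng/mL final · Incubation – 1 h compound pretreatment plus 6 h IL-6 stimulation, 37 °C · Signal – luminescence of luciferase reporter · Measure – percent potentiation relative to IL-6 plus DMSO median · Benchmarks – high control IL-6 plus DMSO wells, media-only background wells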

| Compound | potentiation (% of control) |
| --- | --- |
| COc1cc(-n2c(=S)[nH]c3ccc(C)cc3c2=O)c(Cl)cc1Cl | 129% (inactive) |
| CCC/C(=N\O)c1c[nH]c2ccccc12 | 143% (active) |
